Measurements: ChEMBL document CHEMBL1268908, “Design, synthesis, radiolabeling, and in vivo evaluation of carbon-11 labeled N-[2-[4-(3-cyanopyridin-2-yl)piperazin-1-yl]ethyl]-3-methoxybenzamide, a potential positron emission tomography tracer for the dopamine D(4) receptors” (J Med Chem, 2010)

Key:
Hippocampus [1] = assay: Biodistribution in rhesus monkey hippocampus at 150.3 MBq, iv after 0.25 mins; type: ADME, organism-based, Macaca mulatta; conditions: in vivo, 15 s
In short: (§1)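 Single male rhesus monkey anesthetized with ketamine 10 mg/kg im, head fixed. Attenuation correction by 20 min 68Ge-68Ga transmission scan. [11C]-tracer in saline (pH 7.4) given iv, specific radioactivity 2.9 TBq/μmol at injection. Dynamic 3D PET emission scan over 90 min in frames of 0.5 to 5 min. MRI T1 images used to define VOIs. Uptake expressed as […].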

Striatum [2] = assay: Biodistribution in rhesus monkey striatum at 150.3 MBq, iv after 0.25 mins; type: ADME, organism-based, Macaca mulatta; conditions: in vivo, 15 s
[3] = Biodistribution in rhesus monkey cerebellum at 150.3 MBq, iv after 0.25 mins; type: ADME, organism-based, Macaca mulatta; conditions: in vivo, 15 s
In short: (§2)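 Male rhesus monkey under ketamine (10 mg/kg im) with head fixation. After a 20 min 68Ge-68Ga transmission scan, the [11C]-labelled tracer in saline (pH 7.4) was injected iv, at 2.9 TBq/μmol specific radioactivity at injection. A dynamic 3D PET scan followed over 90 min (6×0.5, 7×1, 20×2, 8×5 min frames). Regions were defined on T1-weighted 1.5 T MRI, and uptake is given as %ID/mL.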

[4] = Biodistribution in rhesus monkey cerebellum at 150.3 MBq, iv after 0.75 mins; type: ADME, organism-based, Macaca mulatta; conditions: in vivo, 45 s; in short: as §2
[5] = Biodistribution in rhesus monkey cingulate cortex at 150.3 MBq, iv after 1.25 mins; type: ADME, organism-based, Macaca mulatta; conditions: in vivo, 75 s; in short: as §2
[6] = Biodistribution in rhesus monkey cerebellum at 150.3 MBq, iv after 1.25 mins; type: ADME, organism-based, Macaca mulatta; conditions: in vivo, 75 s; in short: as §2
[7] = Biodistribution in rhesus monkey occipital lobe at 150.3 MBq, iv after 1.25 mins; type: ADME, organism-based, Macaca mulatta; conditions: in vivo, 75 s
In short: (§3)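 Male rhesus monkey under ketamine 10 mg/kg im, head fixed; 20 min 68Ge-68Ga transmission scan, then 90 min dynamic 3D PET (6×0.5, 7×1, 20×2, 8×5 min frames) after iv [11C]-labelled tracer in saline, specific radioactivity about 2.9 TBq/μmol at injection. Regions defined on T1-weighted MRI; uptake expressed as % injected dose per mL.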

Hippocampus [8] = assay: Biodistribution in rhesus monkey hippocampus at 150.3 MBq, iv after 1.75 mins; type: ADME, organism-based, Macaca mulatta; conditions: in vivo, 105 s; in short: as §1
[9] = Biodistribution in rhesus monkey cerebellum at 150.3 MBq, iv after 2.25 mins; type: ADME, organism-based, Macaca mulatta; conditions: in vivo, 135 s; in short: as §2
[10] = Biodistribution in rhesus monkey entorhinal cortex at 150.3 MBq, iv after 4.5 mins; type: ADME, organism-based, Macaca mulatta; conditions: in vivo, 0.075 h; in short: as §1
[11] = Biodistribution in rhesus monkey cingulate cortex at 150.3 MBq, iv after 5.5 mins; type: ADME, organism-based, Macaca mulatta; conditions: in vivo; in short: as §1
[12] = Biodistribution in rhesus monkey cingulate cortex at 150.3 MBq, iv after 6.5 mins; type: ADME, organism-based, Macaca mulatta; conditions: in vivo; in short: as §1
Striatum [13] = assay: Biodistribution in rhesus monkey striatum at 150.3 MBq, iv after 6.5 mins; type: ADME, organism-based, Macaca mulatta; conditions: in vivo
[14] = Biodistribution in rhesus monkey occipital lobe at 150.3 MBq, iv after 6.5 mins; type: ADME, organism-based, Macaca mulatta; conditions: in vivo
[15] = Biodistribution in rhesus monkey retina at 150.3 MBq, iv after 7.5 mins; type: ADME, organism-based, Macaca mulatta; conditions: in vivo, 0.125 h
Striatum [16] = assay: Biodistribution in rhesus monkey striatum at 150.3 MBq, iv after 9.5 mins; type: ADME, organism-based, Macaca mulatta; conditions: in vivo
[17] = Biodistribution in rhesus monkey cingulate cortex at 150.3 MBq, iv after 11 mins; type: ADME, organism-based, Macaca mulatta; conditions: in vivo; in short: as §2
[18] = Biodistribution in rhesus monkey occipital lobe at 150.3 MBq, iv after 11 mins; type: ADME, organism-based, Macaca mulatta; conditions: in vivo; in short: as §3
[19] = Biodistribution in rhesus monkey entorhinal cortex at 150.3 MBq, iv after 13 mins; type: ADME, organism-based, Macaca mulatta; conditions: in vivo; in short: as §1
Striatum [20] = assay: Biodistribution in rhesus monkey striatum at 150.3 MBq, iv after 13 mins; type: ADME, organism-based, Macaca mulatta; conditions: in vivo
[21] = Biodistribution in rhesus monkey cerebellum at 150.3 MBq, iv after 13 mins; type: ADME, organism-based, Macaca mulatta; conditions: in vivo; in short: as §2
[22] = Biodistribution in rhesus monkey occipital lobe at 150.3 MBq, iv after 23 mins; type: ADME, organism-based, Macaca mulatta; conditions: in vivo; in short: as §3
Hippocampus [23] = assay: Biodistribution in rhesus monkey hippocampus at 150.3 MBq, iv after 25 mins; type: ADME, organism-based, Macaca mulatta; conditions: in vivo; in short: as §1
[24] = Biodistribution in rhesus monkey cerebellum at 150.3 MBq, iv after 25 mins; type: ADME, organism-based, Macaca mulatta; conditions: in vivo; in short: as §2
[25] = Biodistribution in rhesus monkey cerebellum at 150.3 MBq, iv after 27 mins; type: ADME, organism-based, Macaca mulatta; conditions: in vivo, 0.45 h; in short: as §2
[26] = Biodistribution in rhesus monkey occipital lobe at 150.3 MBq, iv after 27 mins; type: ADME, organism-based, Macaca mulatta; conditions: in vivo, 0.45 h; in short: as §3
Striatum [27] = assay: Biodistribution in rhesus monkey striatum at 150.3 MBq, iv after 29 mins; type: ADME, organism-based, Macaca mulatta; conditions: in vivo
[28] = Biodistribution in rhesus monkey cingulate cortex at 150.3 MBq, iv after 31 mins; type: ADME, organism-based, Macaca mulatta; conditions: in vivo; in short: as §2
[29] = Biodistribution in rhesus monkey entorhinal cortex at 150.3 MBq, iv after 35 mins; type: ADME, organism-based, Macaca mulatta; conditions: in vivo; in short: as §1
[30] = Biodistribution in rhesus monkey retina at 150.3 MBq, iv after 35 mins; type: ADME, organism-based, Macaca mulatta; conditions: in vivo
[31] = Biodistribution in rhesus monkey cerebellum at 150.3 MBq, iv after 41 mins; type: ADME, organism-based, Macaca mulatta; conditions: in vivo; in short: as §2
Striatum [32] = assay: Biodistribution in rhesus monkey striatum at 150.3 MBq, iv after 43 mins; type: ADME, organism-based, Macaca mulatta; conditions: in vivo
[33] = Biodistribution in rhesus monkey entorhinal cortex at 150.3 MBq, iv after 47 mins; type: ADME, organism-based, Macaca mulatta; conditions: in vivo; in short: as §1
[34] = Biodistribution in rhesus monkey cerebellum at 150.3 MBq, iv after 47 mins; type: ADME, organism-based, Macaca mulatta; conditions: in vivo; in short: as §2
[35] = Biodistribution in rhesus monkey cingulate cortex at 150.3 MBq, iv after 57.5 mins; type: ADME, organism-based, Macaca mulatta; conditions: in vivo; in short: as §1
Striatum [36] = assay: Biodistribution in rhesus monkey striatum at 150.3 MBq, iv after 62.5 mins; type: ADME, organism-based, Macaca mulatta; conditions: in vivo
Striatum [37] = assay: Biodistribution in rhesus monkey striatum at 150.3 MBq, iv after 67.5 mins; type: ADME, organism-based, Macaca mulatta; conditions: in vivo, 1.125 h
[38] = Biodistribution in rhesus monkey cingulate cortex at 150.3 MBq, iv after 77.5 mins; type: ADME, organism-based, Macaca mulatta; conditions: in vivo; in short: as §1
[39] = Biodistribution in rhesus monkey retina at 150.3 MBq, iv after 77.5 mins; type: ADME, organism-based, Macaca mulatta; conditions: in vivo
Hippocampus [40] = assay: Biodistribution in rhesus monkey hippocampus at 150.3 MBq, iv after 82.5 mins; type: ADME, organism-based, Macaca mulatta; conditions: in vivo, 1.375 h; in short: as §3
Striatum [41] = assay: Biodistribution in rhesus monkey striatum at 150.3 MBq, iv after 82.5 mins; type: ADME, organism-based, Macaca mulatta; conditions: in vivo, 1.375 h
[42] = Biodistribution in rhesus monkey retina at 150.3 MBq, iv after 82.5 mins; type: ADME, organism-based, Macaca mulatta; conditions: in vivo, 1.375 h
Striatum [43] = assay: Biodistribution in rhesus monkey striatum at 150.3 MBq, iv after 87.5 mins; type: ADME, organism-based, Macaca mulatta; conditions: in vivo
[44] = Biodistribution in rhesus monkey retina at 150.3 MBq, iv after 2.75 mins; type: ADME, organism-based, Macaca mulatta; conditions: in vivo, 165 s
Striatum [45] = assay: Biodistribution in rhesus monkey striatum at 150.3 MBq, iv after 8.5 mins; type: ADME, organism-based, Macaca mulatta; conditions: in vivo
Hippocampus [46] = assay: Biodistribution in rhesus monkey hippocampus at 150.3 MBq, iv after 72.5 mins; type: ADME, organism-based, Macaca mulatta; conditions: in vivo; in short: as §3
Striatum [47] = assay: Biodistribution in rhesus monkey striatum at 150.3 MBq, iv after 72.5 mins; type: ADME, organism-based, Macaca mulatta; conditions: in vivo
Striatum [48] = assay: Biodistribution in rhesus monkey striatum at 150.3 MBq, iv after 17 mins; conditions: in vivo

**Q.** Which Drug uptake (Hippocampus [1]) does the source give for [11CH3]Oc1cccc(C(=O)NCCN2CCN(c3ncccc3C#N)CC2)c1 here?
**A.** 39.52 kBq/ml

**Q.** What about the Drug uptake (Striatum [2]) of the same compound?
**A.** 42.71 kBq/ml

**Q.** And the Drug uptake [3]?
**A.** 40.52 kBq/ml

**Q.** What about the Drug uptake [4] of the same compound?
**A.** 56.67 kBq/ml

**Q.** What about the Drug uptake [5] of the same compound?
**A.** 60.79 kBq/ml

**Q.** And the Drug uptake [6]?
**A.** 51.01 kBq/ml

**Q.** And the Drug uptake [7]?
**A.** 55.16 kBq/ml

**Q.** What about the Drug uptake (Hippocampus [8]) of the same compound?
**A.** 50.86 kBq/ml

**Q.** And the Drug uptake [9]?
**A.** 44.35 kBq/ml

**Q.** And the Drug uptake [10]?
**A.** 33.7 kBq/ml

**Q.** And the Drug uptake [11]?
**A.** 36.57 kBq/ml

**Q.** What about the Drug uptake [12] of the same compound?
**A.** 35.15 kBq/ml

**Q.** And the Drug uptake (Striatum [13])?
**A.** 36.37 kBq/ml

**Q.** And the Drug uptake [14]?
**A.** 30.03 kBq/ml

**Q.** And the Drug uptake [15]?
**A.** 43.92 kBq/ml

**Q.** And the Drug uptake (Striatum [16])?
**A.** 31.24 kBq/ml

**Q.** What about the Drug uptake [17] of the same compound?
**A.** 25.93 kBq/ml

**Q.** What about the Drug uptake [18] of the same compound?
**A.** 21.64 kBq/ml

**Q.** And the Drug uptake [19]?
**A.** 22.48 kBq/ml

**Q.** And the Drug uptake (Striatum [20])?
**A.** 24.68 kBq/ml

**Q.** What about the Drug uptake [21] of the same compound?
**A.** 21.2714 kBq/ml

**Q.** And the Drug uptake [22]?
**A.** 15.16 kBq/ml

**Q.** What about the Drug uptake (Hippocampus [23]) of the same compound?
**A.** 16.72 kBq/ml

**Q.** And the Drug uptake [24]?
**A.** 15.53 kBq/ml

**Q.** What about the Drug uptake [25] of the same compound?
**A.** 15.14 kBq/ml

**Q.** What about the Drug uptake [26] of the same compound?
**A.** 14.42 kBq/ml

**Q.** What about the Drug uptake (Striatum [27]) of the same compound?
**A.** 15.32 kBq/ml

**Q.** And the Drug uptake [28]?
**A.** 14.33 kBq/ml

**Q.** What about the Drug uptake [29] of the same compound?
**A.** 11.33 kBq/ml

**Q.** And the Drug uptake [30]?
**A.** 57.58 kBq/ml

**Q.** What about the Drug uptake [31] of the same compound?
**A.** 10.86 kBq/ml

**Q.** What about the Drug uptake (Striatum [32]) of the same compound?
**A.** 11.39 kBq/ml

**Q.** What about the Drug uptake [33] of the same compound?
**A.** 11.44 kBq/ml

**Q.** What about the Drug uptake [34] of the same compound?
**A.** 10.15 kBq/ml

**Q.** And the Drug uptake [35]?
**A.** 10.34 kBq/ml

**Q.** And the Drug uptake (Striatum [36])?
**A.** 9.547 kBq/ml

**Q.** And the Drug uptake (Striatum [37])?
**A.** 9.576 kBq/ml

**Q.** What about the Drug uptake [38] of the same compound?
**A.** 9.3 kBq/ml

**Q.** And the Drug uptake [39]?
**A.** 50.63 kBq/ml

**Q.** What about the Drug uptake (Hippocampus [40]) of the same compound?
**A.** 8.042 kBq/ml

**Q.** And the Drug uptake (Striatum [41])?
**A.** 8.324 kBq/ml

**Q.** What about the Drug uptake [42] of the same compound?
**A.** 52.3 kBq/ml

**Q.** And the Drug uptake (Striatum [43])?
**A.** 8.125 kBq/ml

**Q.** What about the Drug uptake [44] of the same compound?
**A.** 37.33 kBq/ml

**Q.** What about the Drug uptake (Striatum [45]) of the same compound?
**A.** 31.7 kBq/ml

**Q.** What about the Drug uptake (Hippocampus [46]) of the same compound?
**A.** 8.523 kBq/ml

**Q.** And the Drug uptake (Striatum [47])?
**A.** 9.016 kBq/ml

**Q.** And the Drug uptake (Striatum [48])?
**A.** 20.6138 kBq/ml
